Measurements: ChEMBL document CHEMBL3045616, “Synthetic pyrazole derivatives as growth inhibitors of some phytopathogenic fungi” (J Agric Food Chem, 2007)
pIC50: −log10 of the molar value.

Key:
Globisporangium ultimum [1] = assay: Antifungal activity against logarithmic phase of Pythium ultimum ATCC 58812 assessed as growth inhibition at 100 ug/ml measured at 5 days post-drug treatment; format: functional; conditions: ATCC 58812, 120 h, read-out: GI
How it was run: (§1)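 Log-phase mycelium (from 10 mm stationary-phase disks grown on cellophane over PDA, pH 5.6, 26 ± 1 °C) moved to PDA with compound added from DMSO stock at 45 °C. Final concentrations were 10, 50 or 100 µg mL^-1, with 0.1% DMSO in test and control media. Colony diameter was read daily for 5 days, in triplicate, as % of untreated control.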

Pyricularia grisea [2] = assay: microbe, parasite or virus in culture; format: functional; conditions: ATCC 64413, 120 h, read-out: GI
Botrytis cinerea [3] = assay: Antifungal activity against logarithmic phase of Botryotinia fuckeliana ATCC 48339 assessed as growth inhibition at 50 ug/ml measured at 5 days post-drug treatment; format: functional; conditions: ATCC 48339, 120 h, read-out: GI; how it was run: as §1
Globisporangium ultimum [4] = assay: Antifungal activity against logarithmic phase of Pythium ultimum ATCC 58812 assessed as growth inhibition at 10 ug/ml measured at 5 days post-drug treatment; format: functional; conditions: ATCC 58812, 120 h, read-out: GI; how it was run: as §1
Botrytis cinerea [5] = assay: Antifungal activity against logarithmic phase of Botryotinia fuckeliana ATCC 48339 assessed as growth inhibition at 100 ug/ml measured at 5 days post-drug treatment; format: functional; conditions: ATCC 48339, 120 h, read-out: GI; how it was run: as §1
Globisporangium ultimum [6] = assay: Antifungal activity against logarithmic phase of Pythium ultimum ATCC 58812 assessed as growth inhibition at 50 ug/ml measured at 5 days post-drug treatment; format: functional; conditions: ATCC 58812, 120 h, read-out: GI; how it was run: as §1
Botrytis cinerea [7] = assay: Antifungal activity against logarithmic phase of Botryotinia fuckeliana ATCC 48339 assessed as growth inhibition at 10 ug/ml measured at 5 days post-drug treatment; format: functional; conditions: ATCC 48339, 120 h, read-out: GI; how it was run: as §1
Pyricularia grisea [8] = assay: microbe, parasite or virus in culture; format: functional; conditions: ATCC 64413, 120 h, read-out: GI; remark: listed apart in the source
Pyricularia grisea [9] = assay: microbe, parasite or virus in culture; format: functional; conditions: ATCC 64413, 120 h, read-out: GI; remark: listed apart in the source
Globisporangium ultimum [10] = assay: Antifungal activity against logarithmic phase of Pythium ultimum Trow ATCC 58812 assessed as growth inhibition measured at 5 days post-drug treatment; format: functional, organism-based; conditions: ATCC 58812, 120 h
How it was run: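 Log-phase mycelium grown on cellophane over PDA (pH 5.6, 26 ± 1 °C) moved to PDA containing compound at 10, 50 and 100 µg mL^-1 final, with 0.1% DMSO in test and control media. Colony diameter was measured daily for 5 days, in triplicate, relative to untreated controls. IC50 came from curves of activity (%) versus log inhibitor concentration.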

Structure (SMILES)	inhibition of growth at 100 µg/mL (Globisporangium ultimum [1]) [%]	inhibition of growth at 100 µg/mL (Pyricularia grisea [2]) [%]	inhibition of growth at 50 µg/mL (Botrytis cinerea [3]) [%]	inhibition of growth at 10 µg/mL (Globisporangium ultimum [4]) [%]	inhibition of growth at 100 µg/mL (Botrytis cinerea [5]) [%]	inhibition of growth at 50 µg/mL (Globisporangium ultimum [6]) [%]	inhibition of growth at 10 µg/mL (Botrytis cinerea [7]) [%]	inhibition of growth at 50 µg/mL (Pyricularia grisea [8]) [%]	inhibition of growth at 10 µg/mL (Pyricularia grisea [9]) [%]	pIC50 (Globisporangium ultimum [10])
COC(=O)c1c(C(=O)NC2CC2)nn(C)c1C	7.7	3.4	4	4.8	3.2	4.3	–	–	–	–
O=c1c2cn[nH]c2[nH]c(=S)n1-c1ccc(Cl)cc1	37.8	–	–	1.7	31.7	12.2	–	–	–	–
O=c1c2cn[nH]c2[nH]c(=S)n1-c1cccc(C(F)(F)F)c1	57.8	4.1	1	17.2	7.2	34.5	0.5	1.4	–	–
O=c1c2cn[nH]c2[nH]c(=S)n1Cc1ccccc1	78	44.4	23.4	44.1	31.9	64.6	13.5	23.4	0.5	4.18
Cc1c(C(=O)O)c(C(=O)NC(C)(C)C)nn1C	41.3	5.8	9.6	–	61.9	12.5	–	4.1	0.9	–
CCOC(=O)c1c[nH]nc1N=C(S)Nc1ccc(Cl)cc1	61.5	36.7	21	38	46.2	52.9	–	33.6	21.4	–
COC(=O)N(OC)c1ccccc1COc1ccn(-c2ccc(Cl)cc2)n1 [PYRACLOSTROBIN]	100	–	–	100	–	100	–	–	–	> 5.00
COC(=O)c1c(C(=O)O)nn(C)c1C	–	8.4	–	–	3.3	–	–	–	–	–
Cc1c(C(=O)O)c(C(=O)NC(C)(C)C)nn1-c1ccccc1	83.4	13.9	43.1	12.1	60.5	82.3	39.5	3.8	0.6	4.10
O=c1c2cn[nH]c2[nH]c(=S)n1-c1ccc(Br)cc1	61.8	20	–	–	–	22.5	–	18	–	–
O=c1c2cn[nH]c2[nH]c(=S)n1-c1ccc([N+](=O)[O-])cc1	13.7	–	–	4.6	2.1	8.7	–	–	–	–
Cc1onc(C(=O)NC2CC2)c1C(=O)O	53.5	8.97	–	46	–	46.6	3.8	2.3	–	–
Cc1c(C(=O)O)c(C(=O)NC2CC2)nn1C	11.4	8.6	9.9	–	19.8	6.6	3	4.3	–	–
CCOC(=O)c1cn[nH]c1NC(=S)Nc1ccc(Br)cc1	3.1	27.2	–	–	16.3	2	–	27.1	16.1	–
Cc1c(C(=O)O)c(C(=O)NC(C)(C)C)nn1-c1c(Cl)cc(C(F)(F)F)cc1Cl	54.7	24.4	22.6	1.9	27.5	37.9	17.3	20.6	–	–
O=c1c2cn[nH]c2[nH]c(=S)n1-c1cccc(Cl)c1	10.8	5	8.5	2.2	27.3	4.1	–	1	–	–
CCOC(=O)c1cn[nH]c1NC(=S)Nc1ccc([N+](=O)[O-])cc1	63.4	17.7	33	27.2	37.9	36	13.2	15.6	13	–
CCCCNC(=S)Nc1[nH]ncc1C(=O)OCC	10.4	10	15.1	–	32.4	–	4.7	8.6	–	–
Cc1[nH]nc(C(=O)NC2CC2)c1C(=O)O	39.9	9	10.6	3.2	19.2	32.9	–	5.9	3.6	–
CCOC(=O)c1cn[nH]c1NC(=S)NCc1ccccc1	38.3	41.4	26	3.7	32	34.6	0	35.6	15.8	–
CCNC(=S)Nc1[nH]ncc1C(=O)OCC	20	28.9	–	–	–	–	–	18.1	13.8	–
Cc1onc(C(=O)NC(C)(C)C)c1C(=O)O	40.2	–	13.3	9.7	18.2	15.8	4.3	–	–	–
CCOC(=O)c1cn[nH]c1NC(=S)NC1CCCCC1	63.9	36	–	44.4	–	59	–	26.7	29.8	–
CCn1c(=S)[nH]c2[nH]ncc2c1=O	–	4.1	–	–	–	–	–	3.6	–	–
